The inhibition is the drop in the measured response relative to a control, in per cent. What is called ED50 is the dose at which the effect has come halfway, by size or by number of responders. As usually defined, the IC50 is the concentration needed to halve the response being measured.

For one series, the target named is Cytochrome P450 3A5 (Homo sapiens, UniProt P20815). As to the kind of experiment: Inhibition of human CYP3A5 at 10 uM. In kind it is ADME. The gist of the method:
(§1)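 Test compound at 10 μM against a human CYP450 panel (CYP1A2, 2B6, 2C8, 2C9, 2C19, 2D6, 3A4/5). Direct inhibition was measured, and time-dependent inhibition was measured after a 30-min preincubation.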

The target in the next series is Cytochrome P450 2D6 (Homo sapiens, UniProt P10635). As to the kind of experiment: Inhibition of human CYP2D6 at 10 uM. In kind it is ADME. A digest of the protocol: as §1
Sequence of Cytochrome P450 2D6 (P10635 whole entry): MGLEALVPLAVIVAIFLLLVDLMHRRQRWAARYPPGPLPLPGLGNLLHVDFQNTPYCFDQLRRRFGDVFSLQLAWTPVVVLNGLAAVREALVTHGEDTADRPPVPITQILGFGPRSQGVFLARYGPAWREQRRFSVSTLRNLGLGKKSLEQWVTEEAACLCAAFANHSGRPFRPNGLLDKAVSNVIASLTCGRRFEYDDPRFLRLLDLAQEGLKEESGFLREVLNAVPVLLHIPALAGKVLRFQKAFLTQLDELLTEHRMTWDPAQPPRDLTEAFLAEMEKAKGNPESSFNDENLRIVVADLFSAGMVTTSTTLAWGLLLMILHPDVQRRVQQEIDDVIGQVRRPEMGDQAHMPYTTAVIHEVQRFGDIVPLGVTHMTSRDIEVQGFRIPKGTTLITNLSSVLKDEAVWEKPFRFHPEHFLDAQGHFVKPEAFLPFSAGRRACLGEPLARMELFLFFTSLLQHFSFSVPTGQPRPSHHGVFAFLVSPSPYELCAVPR
The target of series [1] is Sodium channel protein type 3 subunit alpha (Rattus norvegicus) (UniProt P08104). As to the kind of experiment: Frequency-dependent inhibition of rat Nav1.3 expressed in HEK293 cells assessed as current amplitude at 10 uM by whole cell patch-clamp electrophysiology. It is filed as cell-based. The gist of the method: (§2)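 Stable HEK293 lines expressing hNav1.1, rNav1.3, hNav1.7 or hNav1.5 were recorded by whole-cell voltage clamp at room temperature, with 10 μM compound versus 0.1% DMSO. A 30-pulse train was applied, and the read-out was the fraction of current remaining at the last pulse normalized to the first. Nav1.5 used hyperpolarized protocols.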
Sequence of Sodium channel protein type 3 subunit alpha (Rattus norvegicus) (P08104 whole entry): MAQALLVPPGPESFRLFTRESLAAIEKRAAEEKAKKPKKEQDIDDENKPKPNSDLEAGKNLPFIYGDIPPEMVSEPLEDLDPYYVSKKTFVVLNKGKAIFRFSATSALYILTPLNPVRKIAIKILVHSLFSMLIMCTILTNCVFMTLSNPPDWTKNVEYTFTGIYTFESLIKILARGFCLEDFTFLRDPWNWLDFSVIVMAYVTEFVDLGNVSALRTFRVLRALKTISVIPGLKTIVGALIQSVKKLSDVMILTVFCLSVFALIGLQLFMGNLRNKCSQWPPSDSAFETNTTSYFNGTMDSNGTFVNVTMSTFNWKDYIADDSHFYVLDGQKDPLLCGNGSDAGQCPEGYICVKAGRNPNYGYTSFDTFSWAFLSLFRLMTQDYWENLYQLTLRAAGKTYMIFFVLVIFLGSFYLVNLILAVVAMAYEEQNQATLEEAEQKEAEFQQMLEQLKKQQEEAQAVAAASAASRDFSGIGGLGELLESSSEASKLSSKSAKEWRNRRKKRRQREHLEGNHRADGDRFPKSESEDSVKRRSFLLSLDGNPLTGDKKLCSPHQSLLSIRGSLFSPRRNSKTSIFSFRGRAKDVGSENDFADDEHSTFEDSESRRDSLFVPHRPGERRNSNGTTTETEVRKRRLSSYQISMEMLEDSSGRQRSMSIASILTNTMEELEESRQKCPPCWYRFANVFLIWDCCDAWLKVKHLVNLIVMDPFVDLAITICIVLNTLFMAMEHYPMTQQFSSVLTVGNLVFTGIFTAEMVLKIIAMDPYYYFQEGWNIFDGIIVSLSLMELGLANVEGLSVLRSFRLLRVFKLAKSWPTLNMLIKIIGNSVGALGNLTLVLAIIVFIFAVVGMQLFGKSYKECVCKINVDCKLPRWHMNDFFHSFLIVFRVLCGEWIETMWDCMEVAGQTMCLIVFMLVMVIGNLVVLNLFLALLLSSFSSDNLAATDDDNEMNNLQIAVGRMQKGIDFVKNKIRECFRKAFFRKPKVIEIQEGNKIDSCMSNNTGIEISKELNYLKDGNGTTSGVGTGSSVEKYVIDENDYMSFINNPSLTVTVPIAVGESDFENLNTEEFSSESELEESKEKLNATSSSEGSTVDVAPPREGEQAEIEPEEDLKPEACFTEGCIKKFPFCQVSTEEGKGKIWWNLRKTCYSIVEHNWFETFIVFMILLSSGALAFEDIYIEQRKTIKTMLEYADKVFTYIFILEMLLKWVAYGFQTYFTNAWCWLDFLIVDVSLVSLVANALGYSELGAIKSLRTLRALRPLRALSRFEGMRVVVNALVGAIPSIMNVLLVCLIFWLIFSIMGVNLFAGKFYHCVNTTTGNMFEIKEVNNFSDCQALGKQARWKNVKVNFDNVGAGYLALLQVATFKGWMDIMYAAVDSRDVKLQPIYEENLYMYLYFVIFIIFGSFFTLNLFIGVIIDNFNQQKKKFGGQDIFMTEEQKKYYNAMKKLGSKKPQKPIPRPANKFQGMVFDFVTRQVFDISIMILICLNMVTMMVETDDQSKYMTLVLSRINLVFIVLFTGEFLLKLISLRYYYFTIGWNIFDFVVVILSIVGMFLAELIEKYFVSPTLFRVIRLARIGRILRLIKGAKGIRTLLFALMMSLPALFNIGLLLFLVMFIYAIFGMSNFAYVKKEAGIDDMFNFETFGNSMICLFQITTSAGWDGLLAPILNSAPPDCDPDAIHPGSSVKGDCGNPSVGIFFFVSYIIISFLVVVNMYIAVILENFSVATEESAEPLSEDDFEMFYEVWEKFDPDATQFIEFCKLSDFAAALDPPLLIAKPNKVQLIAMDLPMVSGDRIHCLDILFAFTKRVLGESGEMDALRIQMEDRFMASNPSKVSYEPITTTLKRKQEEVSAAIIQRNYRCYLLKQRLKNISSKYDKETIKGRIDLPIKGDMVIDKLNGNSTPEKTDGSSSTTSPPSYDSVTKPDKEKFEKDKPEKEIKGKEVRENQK

For series [2], the target named is Voltage-gated inwardly rectifying potassium channel KCNH2 (Homo sapiens, UniProt Q12809). As to the kind of experiment: Binding affinity to human ERG at 30 uM by PatchExpress analysis.
Sequence of Voltage-gated inwardly rectifying potassium channel KCNH2 (Q12809 whole entry): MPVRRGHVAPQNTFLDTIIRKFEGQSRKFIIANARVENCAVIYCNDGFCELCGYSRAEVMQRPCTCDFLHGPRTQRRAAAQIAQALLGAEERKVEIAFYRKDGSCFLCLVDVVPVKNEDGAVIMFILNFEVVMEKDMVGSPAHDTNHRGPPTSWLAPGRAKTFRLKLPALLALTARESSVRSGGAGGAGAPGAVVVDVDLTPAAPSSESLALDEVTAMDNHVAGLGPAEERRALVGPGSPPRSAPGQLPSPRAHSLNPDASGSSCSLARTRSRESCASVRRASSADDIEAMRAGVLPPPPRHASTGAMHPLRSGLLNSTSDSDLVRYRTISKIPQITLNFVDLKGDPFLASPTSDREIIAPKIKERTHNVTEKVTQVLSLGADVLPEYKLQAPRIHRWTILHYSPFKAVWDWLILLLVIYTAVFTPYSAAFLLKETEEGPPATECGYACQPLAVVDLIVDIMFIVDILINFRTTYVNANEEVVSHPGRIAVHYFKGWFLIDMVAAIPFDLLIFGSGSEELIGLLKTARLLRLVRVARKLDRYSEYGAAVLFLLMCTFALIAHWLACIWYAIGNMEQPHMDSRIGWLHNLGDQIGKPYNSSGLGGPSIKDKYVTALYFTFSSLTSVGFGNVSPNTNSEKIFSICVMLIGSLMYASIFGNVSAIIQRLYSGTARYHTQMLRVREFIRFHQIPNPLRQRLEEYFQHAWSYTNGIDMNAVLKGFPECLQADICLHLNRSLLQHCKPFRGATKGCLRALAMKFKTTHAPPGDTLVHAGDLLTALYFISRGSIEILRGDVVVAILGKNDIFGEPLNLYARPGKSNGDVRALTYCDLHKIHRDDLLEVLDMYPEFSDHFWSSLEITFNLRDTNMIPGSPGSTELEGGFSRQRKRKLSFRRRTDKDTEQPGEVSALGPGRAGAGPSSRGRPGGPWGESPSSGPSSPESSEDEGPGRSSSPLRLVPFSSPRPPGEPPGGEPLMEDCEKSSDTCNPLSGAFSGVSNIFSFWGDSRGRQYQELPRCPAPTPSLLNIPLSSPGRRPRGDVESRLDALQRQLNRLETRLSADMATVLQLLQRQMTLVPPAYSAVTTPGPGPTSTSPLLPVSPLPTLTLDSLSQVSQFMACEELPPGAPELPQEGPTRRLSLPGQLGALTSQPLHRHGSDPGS
Series [3] concerns the target Sodium channel protein type 3 subunit alpha (Rattus norvegicus) (UniProt P08104). As to the kind of experiment: Inhibition of rat Nav1.3 expressed in HEK293 cells assessed as half-maximal voltage for steady state fast-inactivation at 10 uM by whole cell patch-clamp electrophysiology (reference value: -65.44 +/-5.62 mV). It is filed as cell-based. On the technique in general: Patch clamp records ionic current or voltage across a cell membrane.

For series [4], the system named is Rattus norvegicus. As to the kind of experiment: Ratio of NOAEL in Sprague-Dawley rat to ED50 for anticonvulsant activity in po dosed Sprague-Dawley rat by MES test. A digest of the protocol:
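Non-GLP 7-day repeated-dose study in female Sprague-Dawley rats, given by oral gavage at 20, 60 and 180 mg/kg/day. Endpoints: weight bearing, gait coordination, respiratory rate, relative organ weights, clinical chemistry and gross pathology, giving a NOAEL. The ratio divides the NOAEL by the oral MES ED50.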

The target in a further series is Cytochrome P450 3A4 (Homo sapiens, UniProt P08684). Put plainly: Inhibition of human CYP3A4 at 10 uM. In kind it is ADME. A digest of the protocol: as §1
Sequence of Cytochrome P450 3A4 (P08684 whole entry): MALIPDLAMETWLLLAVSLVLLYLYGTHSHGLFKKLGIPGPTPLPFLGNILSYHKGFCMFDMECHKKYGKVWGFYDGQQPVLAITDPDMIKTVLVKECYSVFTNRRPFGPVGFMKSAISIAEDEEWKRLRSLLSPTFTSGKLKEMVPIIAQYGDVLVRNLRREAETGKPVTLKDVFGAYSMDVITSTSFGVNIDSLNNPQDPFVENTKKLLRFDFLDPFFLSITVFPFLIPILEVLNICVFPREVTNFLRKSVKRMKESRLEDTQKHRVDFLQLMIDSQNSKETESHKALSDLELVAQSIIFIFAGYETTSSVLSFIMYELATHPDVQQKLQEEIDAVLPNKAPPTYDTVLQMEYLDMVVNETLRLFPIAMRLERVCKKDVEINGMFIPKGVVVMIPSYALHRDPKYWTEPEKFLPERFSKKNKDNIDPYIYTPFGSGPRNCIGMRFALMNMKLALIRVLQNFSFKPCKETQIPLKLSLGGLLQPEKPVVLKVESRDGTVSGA
A further series has as its system Mus musculus. As to the kind of experiment: Anticonvulsant activity in ip dosed albino Carworth Farms No. 1 mouse measured at 0.25 hrs by maximal electroshock seizure test. It is filed as functional. Particulars: Carworth Farms No. 1, ip. The gist of the method: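 Screened under the NIH anticonvulsant program in male albino Carworth Farms No. 1 mice (ip) and male albino Sprague-Dawley rats (ip or oral). Protection tested by maximal electroshock or 6 Hz (32 mA) psychomotor stimulation.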

The target of a further series is Cytochrome P450 2C9 (Homo sapiens, UniProt P11712). As to the kind of experiment: Inhibition of human CYP2C9 at 10 uM. In kind it is ADME. The gist of the method:
as §1

Series [5] addresses Sodium channel protein type 9 subunit alpha (Homo sapiens) (UniProt Q15858). As to the kind of experiment: Frequency-dependent inhibition of human Nav1.7 expressed in HEK293 cells assessed as current amplitude at 10 uM by whole cell patch-clamp electrophysiology. It is filed as cell-based. The gist of the method:
as §2

Series [6] deals with Rattus norvegicus. As to the kind of experiment: Anticonvulsant activity in ip dosed rat assessed as decrease in partial complex or temporal lobe seizures by hippocampal kindeld seizure test. In kind it is functional.
For another series, the target named is Cytochrome P450 2C19 (Homo sapiens, UniProt P33261). Put plainly: Inhibition of human CYP2C19 at 10 uM. It is filed as ADME. A digest of the protocol: as §1
Sequence of Cytochrome P450 2C19 (P33261 whole entry): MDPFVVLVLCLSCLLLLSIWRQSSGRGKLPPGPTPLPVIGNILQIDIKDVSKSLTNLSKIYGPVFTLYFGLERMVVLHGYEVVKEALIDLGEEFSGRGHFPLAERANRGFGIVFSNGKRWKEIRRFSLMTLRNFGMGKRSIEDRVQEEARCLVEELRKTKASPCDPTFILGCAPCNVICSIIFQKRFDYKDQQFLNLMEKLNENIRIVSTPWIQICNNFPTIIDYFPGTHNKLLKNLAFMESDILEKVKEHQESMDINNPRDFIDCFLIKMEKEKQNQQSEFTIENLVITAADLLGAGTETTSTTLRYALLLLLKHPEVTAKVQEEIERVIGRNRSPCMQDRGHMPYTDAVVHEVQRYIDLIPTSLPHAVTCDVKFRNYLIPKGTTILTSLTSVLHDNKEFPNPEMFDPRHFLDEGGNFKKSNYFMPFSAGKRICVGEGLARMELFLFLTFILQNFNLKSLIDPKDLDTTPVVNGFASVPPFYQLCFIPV
Series [7] concerns Rattus norvegicus. Put plainly: Toxicity in po dosed Sprague-Dawley rat assessed as changes in clinical chemistry parameters administered via gavage. It is filed as organism-based. Particulars: in vivo. A digest of the protocol: (§3)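 Non-GLP 7-day repeated-dose study in female Sprague-Dawley rats given oral gavage at 20, 60 and 180 mg/kg/day. Endpoints were weight bearing, gait coordination, respiratory rate, relative organ weights, clinical chemistry and gross pathology, with NOAEL determined.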

The subject of series [8] is Rattus norvegicus. Put plainly: Toxicity in po dosed Sprague-Dawley rat assessed as gross pathological changes administered via gavage. In kind it is organism-based. Particulars: in vivo. A digest of the protocol:
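Non-GLP repeated-dose study: female Sprague-Dawley rats given compound by oral gavage once daily for 7 days at 20, 60 and 180 mg/kg/day. Endpoints included weight bearing, gait coordination, respiratory rate, relative organ weights (liver, spleen, thymus), clinical chemistry and gross pathology; NOAEL derived.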

Series [9] concerns Rattus norvegicus. Put plainly: Toxicity in po dosed Sprague-Dawley rat assessed as decrease in spleen weight administered via gavage. It is filed as organism-based. Particulars: in vivo. The gist of the method: as §3
A short description of series [10]: Inhibition of voltage-gated sodium channel in mouse CAD cells assessed as transition of channels to slow-inactivated state measured at +20 mV by whole cell patch-clamp electrophysiology. It is filed as cell-based. The gist of the method: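 CAD cells were grown in Ham's F12/DMEM with 10% FBS at 37 °C and 5% CO2, then recorded by whole-cell voltage clamp at room temperature. A concentration range of compound was tested versus 0.1% DMSO. Slow inactivation was measured at −50 and +20 mV, and IC50 was derived from concentration-response curves.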

The test system of the next series is CAD. Put plainly: Frequency-dependent inhibition of voltage-gated sodium channel in mouse CAD cells assessed as decrease in current amplitude at 30 uM by whole cell patch-clamp electrophysiology. It is filed as cell-based. The gist of the method:
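CAD cells, whole-cell voltage clamp at room temperature, with compound at 1, 10 or 30 μM against 0.1% DMSO. Thirty identical test pulses were given at 10 Hz. Current was normalized as peak at pulse N over pulse 1, and the maximal decrement was read at the end of the train. One-way ANOVA with Dunnett's test; 4–10 cells per condition.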

The species named for series [11] is Rattus norvegicus. As to the kind of experiment: Frequency-dependent inhibition of voltage-gated sodium channel in rat embryonic cortical neurons assessed as current amplitude at 10 uM measured at holding potential of -80 mV by whole cell patch-clamp electrophysiology. A digest of the protocol: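 E19 rat cortical neurons cultured 7–10 days were recorded by whole-cell voltage clamp at room temperature. Compound was at 10 μM versus 0.1% DMSO. A pulse train was applied, and available current was taken as peak current at pulse N divided by peak at pulse 1.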

Series [12] concerns Rattus norvegicus. As to the kind of experiment: Bioavailability in Sprague-Dawley rat at 5 mg/kg, iv and 20 mg/kg, po. It is filed as ADME, organism-based. The settings on record: in vivo. A digest of the protocol: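 Pharmacokinetics in Sprague-Dawley rats given a single iv dose of 5 mg/kg or an oral dose of 20 mg/kg.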
In series [13] the target is Sodium channel protein type 1 subunit alpha (Homo sapiens) (UniProt P35498). Put plainly: Inhibition of human Nav1.1 expressed in HEK293 cells assessed as transition of channels to slow-inactivated state at 10 uM measured at -50 mV by whole cell patch-clamp electrophysiology. It is filed as cell-based. A digest of the protocol:
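HEK293 cells stably expressing hNav1.1, rNav1.3, hNav1.7 or hNav1.5 were grown in DMEM with 10% FBS. Recordings were whole-cell voltage clamp at room temperature, with 10 μM compound versus 0.1% DMSO. Slow inactivation at −50 mV was calculated as 1 minus normalized peak INa. Nav1.5 used hyperpolarized protocols. Data are from 5–6 cells.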

The target is the same in series [14]. Put plainly: Inhibition of human Nav1.1 expressed in HEK293 cells assessed as half-maximal voltage for steady state fast-inactivation at 10 uM by whole cell patch-clamp electrophysiology (reference value: -64.11 +/-3.63 mV). In kind it is cell-based.

Active and inactive are the calls of the source. No cut-off for these calls is given here.

Sequence of Cytochrome P450 2C9 (P11712 whole entry): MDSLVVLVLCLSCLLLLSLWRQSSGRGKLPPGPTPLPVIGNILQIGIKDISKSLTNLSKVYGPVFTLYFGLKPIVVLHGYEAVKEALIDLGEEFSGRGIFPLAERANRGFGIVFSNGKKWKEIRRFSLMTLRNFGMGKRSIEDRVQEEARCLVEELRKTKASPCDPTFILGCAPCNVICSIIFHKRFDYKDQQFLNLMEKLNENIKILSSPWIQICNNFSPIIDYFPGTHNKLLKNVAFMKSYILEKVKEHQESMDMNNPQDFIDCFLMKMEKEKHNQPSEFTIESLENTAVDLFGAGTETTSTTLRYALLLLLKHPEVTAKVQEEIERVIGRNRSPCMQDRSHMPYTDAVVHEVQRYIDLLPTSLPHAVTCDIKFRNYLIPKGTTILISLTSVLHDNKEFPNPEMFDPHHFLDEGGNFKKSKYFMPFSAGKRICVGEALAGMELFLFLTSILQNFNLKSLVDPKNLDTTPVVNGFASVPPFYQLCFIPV

`COC[C@@H](NC(C)=O)C(=O)NCc1ccc(Oc2cccc(OC(F)(F)F)c2)cc1`: the “inhibition (INH)” value at Cytochrome P450 3A5, against Cytochrome P450 2D6, on Cytochrome P450 3A4, against Cytochrome P450 2C9 and against Cytochrome P450 2C19 was “Not Active” in each case. For the same compound, the inhibition result (in [1]; in series [5]; in the series listed under Rattus norvegicus [11]) was “inactive” throughout. Besides, the Activity entry is reported as “Not Active” in series [2], “Toxic” in the series on Rattus norvegicus [7], “Toxic” in the series with Rattus norvegicus [8] and “Toxic” with Rattus norvegicus [9]. Besides, the V1/2 is -72.8 mV in [3] and -76.7 mV in series [14]. For the same compound, in the series on Rattus norvegicus [4], the Ratio is recorded as 10. Also, the ED50 with Mus musculus was 6.5 mg/kg; in the series on Rattus norvegicus [6], 22 mg/kg. In addition, in series [10], the IC50 worked out at 640 nM. Besides, in the series on CAD, the inhibition is 44%. In the series with Rattus norvegicus [12], this compound returned an F of 92%. In addition, the inhibition result in [13] was “Active”.

These data come from ChEMBL document CHEMBL3588826, “Chimeric derivatives of functionalized amino acids and α-aminoamides: compounds with anticonvulsant activity in seizure models and inhibitory actions on central, peripheral, and cardiac isoforms of voltage-gated sodium channels” (Bioorg Med Chem, 2015).
